Assay results of several laboratories.
Target: Sodium-dependent dopamine transporter (SLC6A3, Homo sapiens, UniProt Q01959)

| SMILES | assay | quantity | value |
| --- | --- | --- | --- |
| CNc1nc2cc(OCCCCN3CCN(c4cccc(Cl)c4Cl)CC3)ccc2s1 | ligand displacement, radioligand | Ki | 2800 nM |
| CN1[C@H]2CC[C@@H]1[C@@H](c1cc(-c3ccccc3)no1)[C@H](OC(c1ccc(F)cc1)c1ccc(F)cc1)C2 | ligand displacement, radioligand | Ki | 28 nM |
| NCCc1ccc(Oc2ccc(O)cc2)c(I)c1 | ligand displacement, radioligand | IC50 | 800 nM |
| CN[C@]1(c2ccccc2Cl)CCCCC1=O | ligand displacement, radioligand | IC50 | > 100000 nM |
| CC(NCc1ccccc1)C(=O)c1ccc2c(c1)OCO2 (stereo not shown) | ligand displacement, radioligand | Ki | < 100 nM |
| C[C@@H](CN1CCC(Cc2ccccc2)CC1)[C@@H](O)c1ccc(O)cc1 (relative stereo) | ligand displacement, radioligand | Ki | 6000 nM |
| CNC(C)(C)C(=O)c1ccccc1 | calcium signal, agonist, fluorescence | EC50 | 590 nM |
| Fc1ccccc1C(Cc1ccccc1)N1CCCC1 (stereo not shown) | ligand displacement, radioligand | Ki | 327 nM |
| CCC[C@@H](C(=O)c1ccc(C)cc1)N1CCCC1 | transporter uptake, inhibitor, radiometric | IC50 | 6.2 nM |
| CN[C@@H](C)C(=O)c1ccccc1 | calcium signal, agonist, fluorescence | EC50 | 240 nM |
